{"source": "paper PMC6763203", "about": "(Molecular pharmaceutics, 2019)", "key": {"[1]": {"experiment": "Hepatic microsome stability assay", "format": "in vitro ADME, mouse"}, "[2]": {"experiment": "Hepatic microsome stability assay", "format": "in vitro ADME, human"}, "[3]": {"experiment": "Plasma protein binding by equilibrium dialysis", "format": "in vitro ADME, human", "conditions": "5 μM, 37 °C, 6 hours", "summary_of_the_method": "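Equilibrium dialysis with test compound at 5 μM initial in the plasma chamber against PBS in the receiver chamber. Shaken at 37 °C for 6 h. Samples from both chambers were matrix-matched to 1:1 plasma:PBS and quantified by LC-MS/MS. Fraction bound = ([plasma] – [PBS]) / [plasma]. Run in triplicate.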"}, "S. aureus ATCC 29213": {"system": "S. aureus ATCC 29213", "experiment": "Prevention of biofilm formation, microtiter dish assay", "format": "cell-based, Staphylococcus aureus", "conditions": "2 μg/mL, 24 h", "summary_of_the_method": "(§1)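 Static biofilm prevention assay with S. aureus ATCC 29213 or MRSA clinical isolates from local hospitals in central China. Strains were grown in TSB plus 1% glucose in 96-well tissue-culture plates with test compound (0.0125–8 μg/mL) for 24 h. Wells were washed with sterile water and stained with 0.1% (w/v) crystal violet. Stain was solubilised in 95% ethanol and read at 540 nm. Results are reduction in biofilm mass, from three independent experiments in triplicate.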"}, "MRSA [4]": {"system": "MRSA", "experiment": "Prevention of biofilm formation, microtiter dish assay", "format": "cell-based, Staphylococcus aureus", "conditions": "for inhibition of biofilm formation: 0.0125–8 μg/mL, 24 h", "summary_of_the_method": "as §1"}, "MRSA [5]": {"system": "MRSA", "experiment": "MRSA mouse peritonitis model", "format": "in vivo", "conditions": "for MRSA in blood or kidney of the survived mice: 14 days after administration"}, "[6]": {"conditions": "mouse, liver microsomes, pH 7.4"}}}
{"molecule": "CCSC1CC(=O)C(C)(CCC(=O)Nc2c(O)ccc(C(=O)O)c2O)C2C3CC4CC12CC4(C)O3", "note": "(centres unmarked) [2t]", "values": [{"measurement": "Intrinsic Clearance", "setting": "[1]; mouse liver microsomes 1 mg/mL, 1 μM compound", "result": 46, "unit": "µL/min/mg"}, {"measurement": "T1/2", "setting": "[1]; mouse liver microsomes 1 mg/mL, 1 μM compound, 37 °C", "result": 15.0, "unit": "min"}, {"measurement": "Intrinsic Clearance", "setting": "[2]; human liver microsomes", "result": 32.0, "unit": "µL/min/mg"}, {"measurement": "Plasma Protein Binding, Bound", "setting": "[3]", "result": 35.0, "unit": "%"}, {"measurement": "Plasma Protein Binding, Free", "setting": "[3]", "result": 65.0, "unit": "%"}, {"measurement": "reduction of biofilm formation", "setting": "S. aureus ATCC 29213", "result": "over 95%"}, {"measurement": "inhibition of biofilm formation", "setting": "MRSA [4]", "result": "dose-dependently inhibited"}, {"measurement": "MRSA in blood or kidney of the survived mice", "setting": "MRSA [5]", "result": "a significant number of MRSAs was still present"}, {"measurement": "mice survival", "setting": "MRSA [5]; C57BL/6J mice, 50 mg/kg i.p. at 1 h and 5 h post infection, 14 days", "result": 80, "unit": "%"}]}
{"molecule": "CC12C[C@@]34C=CC(=O)[C@@](C)(CCC(=O)Nc5c(O)ccc(C(=O)O)c5O)C3[C@H](CC1C4)O2", "note": "(some centres unmarked) [PTM, platensimycin, reference compound]", "values": [{"measurement": "half-life at 1 μM", "setting": "[1]; [6]", "result": 13.6, "unit": "min"}, {"measurement": "microsomal CLint at 1 μM", "setting": "[1]; [6]", "result": 51, "unit": "µL/min/mg"}, {"measurement": "microsomal CLint at 1 μM", "setting": "[2]; human, liver microsomes, pH 7.4", "result": 14, "unit": "µL/min/mg"}, {"measurement": "Plasma Protein Binding, Bound", "setting": "[3]", "result": 66.0, "unit": "%"}, {"measurement": "reduction of biofilm formation", "setting": "S. aureus ATCC 29213", "result": "over 95%"}, {"measurement": "biofilm reduction, comparison of PTM with PTM-2t", "setting": "MRSA [4]", "result": "reduced more biofilm from MRSA than PTM-2t"}, {"measurement": "inhibition of biofilm formation", "setting": "MRSA [4]", "result": "dose-dependently inhibited"}]}
{"molecule": "CN[C@H](CC(C)C)C(=O)N[C@H]1C(=O)N[C@@H](CC(N)=O)C(=O)N[C@H]2C(=O)N[C@H]3C(=O)N[C@H](C(=O)N[C@H](C(=O)O)c4cc(O)cc(O)c4-c4cc3ccc4O)[C@H](O)c3ccc(c(Cl)c3)Oc3cc2cc(c3O[C@@H]2O[C@H](CO)[C@@H](O)[C@H](O)[C@H]2O[C@H]2C[C@](C)(N)[C@H](O)[C@H](C)O2)Oc2ccc(cc2Cl)[C@H]1O", "note": "[vancomycin, reference compound]", "values": [{"measurement": "MRSA in blood or kidney of the survived mice", "setting": "MRSA [5]", "result": "Only a few MRSA were present"}]}
